Experimental data taken from ChEMBL document CHEMBL2424567, “Hybrid peptides endomorphin-2/DAMGO: design, synthesis and biological evaluation” (Eur J Med Chem, 2013).
Activity calls are given as the source filed them. Non-standard residues stand in square brackets, D forms with d. Residues, ends and D or L forms follow the SMILES beside them. *: point of attachment. NHCH2CH2OH = OCCN*; Sar = CNCC(=O)O

Key:
Mu-type opioid receptor = Mu-type opioid receptor (Rattus norvegicus, UniProt P33535); test: Displacement of [3H]DAMGO from mu opioid receptor in Wistar rat brain membranes by liquid scintillation counting; type: cell membranes, Membrane
Mu-type opioid receptor, sequence (P33535 whole entry): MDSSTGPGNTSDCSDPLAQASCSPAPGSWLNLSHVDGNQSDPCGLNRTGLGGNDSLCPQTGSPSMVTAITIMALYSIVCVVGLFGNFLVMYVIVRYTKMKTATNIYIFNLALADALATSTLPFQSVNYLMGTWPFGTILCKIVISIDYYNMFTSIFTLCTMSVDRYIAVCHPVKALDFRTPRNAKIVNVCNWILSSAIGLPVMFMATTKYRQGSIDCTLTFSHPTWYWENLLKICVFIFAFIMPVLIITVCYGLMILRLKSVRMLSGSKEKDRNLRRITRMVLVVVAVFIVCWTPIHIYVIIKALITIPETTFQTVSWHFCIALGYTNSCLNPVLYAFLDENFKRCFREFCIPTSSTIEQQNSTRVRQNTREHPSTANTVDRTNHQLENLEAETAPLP

[1] = target: Delta-type opioid receptor (Rattus norvegicus, UniProt P33533); test: Displacement of [3H]Ile5,6deltorphin-2 from delta opioid receptor in Wistar rat brain membranes by liquid scintillation counting; type: cell membranes, Membrane
Delta-type opioid receptor, sequence (P33533 whole entry): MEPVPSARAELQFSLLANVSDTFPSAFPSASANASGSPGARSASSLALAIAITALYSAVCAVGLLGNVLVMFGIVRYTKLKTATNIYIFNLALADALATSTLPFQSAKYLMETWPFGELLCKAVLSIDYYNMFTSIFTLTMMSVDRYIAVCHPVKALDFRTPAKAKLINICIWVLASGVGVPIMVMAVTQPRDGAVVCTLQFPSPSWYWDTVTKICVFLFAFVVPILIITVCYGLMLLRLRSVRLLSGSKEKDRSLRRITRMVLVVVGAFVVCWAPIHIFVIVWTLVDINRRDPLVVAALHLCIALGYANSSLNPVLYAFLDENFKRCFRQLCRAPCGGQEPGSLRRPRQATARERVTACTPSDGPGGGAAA

Mus musculus [2] = test: Antinociceptive effect in icv dosed CD1 mouse assessed as increase in tail-flick latency period by tail flick test; type: functional
How it was run: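 Male CD-1 mice (25–30 g) given i.c.v. injection under light isoflurane (2 mm caudal/2 mm lateral of bregma, 3 mm deep, 5 µL), various doses. Radiant infrared heat focused 3–4 cm from tail tip; withdrawal latency with 15 s cut-off. Baseline is the mean of three readings 15 min apart; readings at 5–30 min. Result as %MPE; AD50 with 95% confidence limits by graded dose–response.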

Rattus norvegicus = organism: Rattus norvegicus; test: Selectivity ratio of Ki for delta opioid receptor in Wistar rat brain membranes to Ki for mu opioid receptor in Wistar rat brain membranes; type: cell membranes; settings: Membrane
How it was run: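 Washed Wistar rat brain membranes (0.2–0.4 mg/ml protein) incubated 30 min at 25 °C in 50 mM Tris-HCl pH 7.4 with BSA, captopril, bestatin and phosphoramidon (1 µM each). Radioligands were [3H]DAMGO (0.9–1.2 nM, μ) or [3H]Ile5,6-deltorphin-2 (0.8–1.3 nM, δ); competitor at 10^-11–10^-5 M; nonspecific binding with 10 µM naloxone. Filtration and scintillation counting; Ki by Cheng–Prusoff; δ/μ Ki ratio.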

Mus musculus [3] = test: Analgesic activity in icv dosed CD1 mouse assessed as inhibition of heat-induced jumping behaviour after 5 to 30 mins by hot plate method; type: functional
How it was run: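 Male CD-1 mice (25–30 g), lightly isoflurane-anaesthetised, injected i.c.v. 2 mm caudal and 2 mm lateral of bregma, 3 mm depth, 5 µL; various doses. Plate held at 55.0 ± 0.1 °C; latency to paw licking or jumping, 60 s cut-off. Baseline is the mean of three readings 15 min apart; readings at 5, 10, 15, 20 and 30 min. Result as %MPE; AD50 with 95% confidence limits by graded dose–response.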

[4] = Half life in human plasma at 100 ug/mL; type: ADME, cell-free
How it was run: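 Thawed human plasma spiked with compound in DMSO to 100 µg/mL final, incubated at 37 °C. Samples taken at set times were quenched with 5% ZnSO4/MeOH/ACN (5:3:2), centrifuged, and the supernatant analysed by reversed-phase HPLC-UV (275 or 254 nm). Calibration range 10–100 µg/mL. Three independent experiments.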

| SMILES | Ki (Mu-type opioid receptor) [nM] | Ki [1] [nM] | AD50 (Mus musculus [2]) | Ratio Ki (Rattus norvegicus) | AD50 (Mus musculus [3]) | half-life at 100 ug/mL [4] [min] |
| --- | --- | --- | --- | --- | --- | --- |
| CC[C@H](C)[C@H](NC(=O)[C@H](CCC(=O)O)NC(=O)[C@H](Cc1ccccc1)NC(=O)[C@H](C)NC(=O)[C@@H](N)Cc1ccc(O)cc1)C(=O)N[C@H](C(=O)NCC(N)=O)[C@@H](C)CC | > 10000 |  |  |  |  |  |
| C[C@@H](NC(=O)[C@@H](N)Cc1ccc(O)cc1)C(=O)NCC(=O)N(C)[C@@H](Cc1ccccc1)C(=O)NCCO [DAMGO] |  | > 10000 |  |  |  |  |
| CN(C(=O)[C@H](Cc1ccccc1)NC(=O)[C@@H]1CCCN1C(=O)[C@@H](N)Cc1ccc(O)cc1)[C@@H](Cc1ccccc1)C(=O)NCCO.O=C(O)C(F)(F)F | 224 | 3860 | 5.56 nmol | 17.2 | 9.44 nmol |  |
| CN(C(=O)[C@H](Cc1ccccc1)N(C)C(=O)[C@@H]1CCCN1C(=O)[C@@H](N)Cc1ccc(O)cc1)[C@@H](Cc1ccccc1)C(=O)NCCO.O=C(O)C(F)(F)F | 34 | 6400 | 2.65 nmol | 188 | 3.77 nmol | 40 |
| N[C@@H](Cc1ccc(O)cc1)C(=O)N1CCC[C@H]1C(=O)N[C@@H](Cc1ccccc1)C(=O)N[C@@H](Cc1ccccc1)C(=O)NCCO.O=C(O)C(F)(F)F | 90 | 799 | 3.44 nmol | 8.9 | 6.66 nmol |  |
| NC(=O)[C@H](Cc1ccccc1)NC(=O)[C@H](Cc1ccccc1)NC(=O)[C@@H]1CCCN1C(=O)[C@@H](N)Cc1ccc(O)cc1 [ENDOMORPHIN 2] |  |  | 1.49 nmol |  | 2.29 nmol |  |
| CN(C(=O)[C@@H]1CCCN1C(=O)[C@@H](N)Cc1ccc(O)cc1)[C@@H](Cc1ccccc1)C(=O)N[C@@H](Cc1ccccc1)C(=O)NCCO.O=C(O)C(F)(F)F | 155 | > 10000 | 3.03 nmol |  | 9.6 nmol |  |
| CN(CC(=O)N[C@@H](Cc1ccccc1)C(=O)NCCO)C(=O)[C@@H]1CCCN1C(=O)[C@@H](N)Cc1ccc(O)cc1 (H-YP[Sar]F-NHCH2CH2OH) | > 10000 | > 10000 | inactive |  | inactive |  |
